# Test results from paper PMC3001191 (Cancer research, 2010).
# Experiments:
# Tolerability in mice = format: in vivo
# [1] = test system: MEK and ERK phosphorylation in ^V600DBRAF WM266.4 cells; experiment: Western blotting of MAPK signaling; format: cell-based, human; details: 24 h
# In short: (§1)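 Cells in DMEM with 10% FBS were exposed to a concentration series for 24 h and lysed. Lysates were blotted for phospho-MEK1/2, MEK1, phospho-ERK1/2, ERK2 and cyclin D1. Detection used Alexa Fluor 680 and 800CW secondary antibodies, with quantification on an infrared scanner.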
# FGFR1 = FGFR1 (Homo sapiens, UniProt P11362); experiment: Z'-LYTE SelectScreen kinase profiling; format: biochemical
# Sequence of FGFR1 (P11362 22-822): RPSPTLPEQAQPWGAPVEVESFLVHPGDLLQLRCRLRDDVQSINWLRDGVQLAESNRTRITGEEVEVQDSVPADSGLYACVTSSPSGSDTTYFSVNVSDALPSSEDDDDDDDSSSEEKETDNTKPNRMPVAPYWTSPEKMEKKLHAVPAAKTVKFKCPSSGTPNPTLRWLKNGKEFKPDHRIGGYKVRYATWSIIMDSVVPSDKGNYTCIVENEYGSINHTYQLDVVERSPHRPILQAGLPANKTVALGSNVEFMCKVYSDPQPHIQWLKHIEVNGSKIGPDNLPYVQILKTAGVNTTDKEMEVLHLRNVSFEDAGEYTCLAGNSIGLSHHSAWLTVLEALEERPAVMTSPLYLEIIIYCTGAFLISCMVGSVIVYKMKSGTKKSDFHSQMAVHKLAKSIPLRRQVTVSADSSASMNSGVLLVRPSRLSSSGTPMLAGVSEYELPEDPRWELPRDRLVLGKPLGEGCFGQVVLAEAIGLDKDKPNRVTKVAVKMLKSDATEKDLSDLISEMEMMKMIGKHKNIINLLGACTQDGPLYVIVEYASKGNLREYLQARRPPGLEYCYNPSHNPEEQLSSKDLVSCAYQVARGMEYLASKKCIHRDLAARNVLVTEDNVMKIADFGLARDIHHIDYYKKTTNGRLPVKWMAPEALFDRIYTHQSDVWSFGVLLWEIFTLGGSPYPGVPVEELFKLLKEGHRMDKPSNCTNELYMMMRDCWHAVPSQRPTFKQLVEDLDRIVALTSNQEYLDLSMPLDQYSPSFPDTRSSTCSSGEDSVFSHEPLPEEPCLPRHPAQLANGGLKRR
# MET = MET (Homo sapiens, UniProt P08581); experiment: Z'-LYTE SelectScreen kinase profiling; format: biochemical
# RET = RET (Homo sapiens, UniProt P07949); experiment: Z'-LYTE SelectScreen kinase profiling; format: biochemical
# Sequence of RET (P07949 29-1114): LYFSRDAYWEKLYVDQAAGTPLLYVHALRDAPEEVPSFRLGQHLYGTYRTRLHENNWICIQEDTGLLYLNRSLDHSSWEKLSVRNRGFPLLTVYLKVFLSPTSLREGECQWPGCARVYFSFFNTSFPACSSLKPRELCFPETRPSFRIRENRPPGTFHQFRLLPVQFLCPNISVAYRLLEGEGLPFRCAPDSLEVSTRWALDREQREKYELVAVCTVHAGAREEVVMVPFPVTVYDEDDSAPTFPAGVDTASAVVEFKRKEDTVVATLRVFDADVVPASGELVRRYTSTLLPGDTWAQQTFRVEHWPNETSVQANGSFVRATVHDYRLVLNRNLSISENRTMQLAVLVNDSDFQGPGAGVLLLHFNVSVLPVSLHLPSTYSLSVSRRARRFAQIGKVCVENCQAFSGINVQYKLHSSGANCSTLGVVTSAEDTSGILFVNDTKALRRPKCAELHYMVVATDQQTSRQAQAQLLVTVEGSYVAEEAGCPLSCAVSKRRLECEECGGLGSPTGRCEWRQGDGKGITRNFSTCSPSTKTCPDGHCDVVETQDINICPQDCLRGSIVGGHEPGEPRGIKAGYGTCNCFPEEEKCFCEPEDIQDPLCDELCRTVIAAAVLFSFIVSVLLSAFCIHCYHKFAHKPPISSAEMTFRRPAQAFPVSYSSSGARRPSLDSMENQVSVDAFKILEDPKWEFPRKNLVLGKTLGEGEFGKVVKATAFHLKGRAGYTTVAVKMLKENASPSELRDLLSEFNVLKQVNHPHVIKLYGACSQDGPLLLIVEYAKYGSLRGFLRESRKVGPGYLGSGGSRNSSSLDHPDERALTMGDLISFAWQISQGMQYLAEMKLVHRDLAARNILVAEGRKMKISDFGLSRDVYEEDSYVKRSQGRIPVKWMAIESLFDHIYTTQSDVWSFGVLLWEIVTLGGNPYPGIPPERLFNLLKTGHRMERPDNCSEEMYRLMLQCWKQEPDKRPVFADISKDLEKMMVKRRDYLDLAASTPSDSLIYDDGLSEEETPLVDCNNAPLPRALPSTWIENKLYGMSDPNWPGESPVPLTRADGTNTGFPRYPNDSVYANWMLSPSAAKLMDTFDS
# Pharmacokinetics in mice = format: in vivo; details: for concentration at 18 h: po, 10 mg/kg
# In short: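 Female BALB/cAnNCrl mice over 6 weeks old were dosed i.v. at 2 mg/kg (10 ml/kg, DMSO:Tween 20:water 10:1:89). Others received 10 mg/kg by oral gavage (10 ml/kg, DMSO:water 1:19). At 5 min (i.v. only), 15 and 30 min, and 1, 3, 6 and 18 h, 3 mice per point gave heparinized blood for plasma under isoflurane. Femoral muscle was also collected. Plasma levels were compared with the mean 5-d SRB GI50 of BRAF-mutant lines.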
# SKMEL23 cells = experiment: SRB growth inhibition assay, cell line panel; format: cell-based, human
# In short: (§2)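 Growth inhibition was measured by sulforhodamine B across a panel of melanoma, colon and breast cancer cell lines after 5 d continuous exposure. Seeding density was optimized per line to keep growth logarithmic. Curves used 10-point dilution series in quadruplicate and were fitted to give IC50/GI50. Lines were grouped by BRAF/RAS mutation status for comparison.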
# [2] = test system: MEK phosphorylation in SW620 xenografts; experiment: Pharmacodynamics, MEK phosphorylation in tumor xenografts; format: in vivo, mice; details: single p.o. dose 20 mg/kg, 4 h, KRAS mutant SW620 tumors
# In short: (§3)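 Female Crl:CD1-Foxn1nu mice (>6 weeks) were inoculated s.c. with 10^7 A375M or 7 × 10^6 SW620 cells. Tumors were grown to 50–150 mm3. Groups of 3-4 mice received one 20 mg/kg oral gavage dose or vehicle and were culled 4 h later. Tumors were snap-frozen, lysed in NP40 buffer and homogenised. Equal protein was probed by quantitative fluorescent Western blot for phospho-MEK1/2 and total MEK1.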
# [3] = test system: ^V600EBRAF-expressing Ba/F3 cells; experiment: DNA synthesis; format: cell-based; details: Mus musculus, BaF3, 24 h, read-out: growth (DNA synthesis) inhibition
# In short: (§4)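 Ba/F3 lines stably expressing the mutant BRAF were cultured in RPMI1640 with 10% FBS at 37 °C in 10% CO2. Cells (1-5 × 10^4 per well) were exposed to compound for 24 h, with 0.08 µCi [3H]-thymidine added per well for the last 4 h. Cells were then captured on glass-fibre filters and washed twice with PBS and twice with methanol. Incorporated label was counted by scintillation.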
# CRAF = CRAF (Homo sapiens, UniProt P04049, Y340D/Y341D); experiment: Z'-LYTE SelectScreen kinase profiling; format: biochemical
# [4] = test system: MEK phosphorylation in A375M xenografts; experiment: Pharmacodynamics, MEK phosphorylation in tumor xenografts; format: in vivo, mice; details: single oral dose of 20 mg/kg, 4 h, A375M tumors
# In short: as §3
# [5] = test system: ^V600EBRAF A375M melanoma xenografts; experiment: Therapy study, xenograft growth; format: in vivo, mice; details: 20 mg/kg q.d. p.o. for 24 d, on completion of the experiment, p<0.05
# In short: (§5)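 Female Crl:CD1-Foxn1nu mice (>6 weeks) were implanted s.c. with 10^7 A375M or 7 × 10^6 SW620 cells. Tumors grew to 50–150 mm3, and groups of 8 were assigned by stratified tumor volume. Mice received 20 mg/kg/d by gavage (10 ml/kg, DMSO:water 1:19) or vehicle, for 24 d (A375M) or 23 d (SW620). Calipers measured tumors every 3-4 d, and mean volume ± SEM was plotted.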
# [6] = test system: ^T529N,V600EBRAF-expressing Ba/F3 cells; experiment: DNA synthesis; format: cell-based; details: Mus musculus, BaF3, 24 h, read-out: growth (DNA synthesis) inhibition
# In short: as §4
# [7] = test system: ^G12VKRAS mutant human colorectal carcinoma SW620 xenografts; experiment: Therapy study, xenograft growth; format: in vivo, mice; details: 20 mg/kg daily p.o. for 23 d
# In short: as §5
# p38α = p38α (Homo sapiens, UniProt Q16539); experiment: Z'-LYTE SelectScreen kinase profiling; format: biochemical
# VEGFR1 = VEGFR1 (Homo sapiens, UniProt P17948); experiment: Z'-LYTE SelectScreen kinase profiling; format: biochemical
# [8] = test system: MEK and ERK phosphorylation in BRAF wild-type D35 melanoma cells; experiment: Western blotting of MAPK signaling; format: cell-based; details: 24 h, concentrations up to 10 μM
# In short: as §1
# panel of 80 kinases = experiment: Selectivity profile against 80 kinase panel; format: biochemical, human; details: 1 μM 1t
# In short: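 Each of 80 kinases was screened at a single 1 µM concentration using the commercial SelectScreen panel under the provider's protocols. Results were expressed as percent inhibition of kinase activity, and kinases inhibited by >70% were singled out.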
# [9] = test system: cell lines in which BRAF is wildtype; experiment: SRB growth inhibition assay, cell line panel; format: cell-based, human; details: 5 d exposure
# In short: as §2
# SW620 cells = experiment: MTS cell proliferation assay; format: cell-based, human; details: 72 h
# In short: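 SW620 cells in DMEM with 10% FBS received a range of compound concentrations for 72 h. Proliferation was quantified with MTS reagent. Seeding density was optimized so growth stayed logarithmic throughout treatment. Wells were run in quadruplicate, and comparisons used a t-test.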
# SRC = SRC (Homo sapiens, UniProt P12931); experiment: Z'-LYTE SelectScreen kinase profiling; format: biochemical
# [10] = test system: ERK1/2 phosphorylation in WM266.4 cells; experiment: Phospho-ERK cell-based ELISA; set-up: species or system human; details: cellular potency greater
# PDGFRβ = PDGFRβ (Homo sapiens, UniProt P09619); experiment: Z'-LYTE SelectScreen kinase profiling; format: biochemical
# COT = COT (Homo sapiens, UniProt P41279); experiment: Z'-LYTE SelectScreen kinase profiling; format: biochemical
# Sequence of COT (P41279 whole entry): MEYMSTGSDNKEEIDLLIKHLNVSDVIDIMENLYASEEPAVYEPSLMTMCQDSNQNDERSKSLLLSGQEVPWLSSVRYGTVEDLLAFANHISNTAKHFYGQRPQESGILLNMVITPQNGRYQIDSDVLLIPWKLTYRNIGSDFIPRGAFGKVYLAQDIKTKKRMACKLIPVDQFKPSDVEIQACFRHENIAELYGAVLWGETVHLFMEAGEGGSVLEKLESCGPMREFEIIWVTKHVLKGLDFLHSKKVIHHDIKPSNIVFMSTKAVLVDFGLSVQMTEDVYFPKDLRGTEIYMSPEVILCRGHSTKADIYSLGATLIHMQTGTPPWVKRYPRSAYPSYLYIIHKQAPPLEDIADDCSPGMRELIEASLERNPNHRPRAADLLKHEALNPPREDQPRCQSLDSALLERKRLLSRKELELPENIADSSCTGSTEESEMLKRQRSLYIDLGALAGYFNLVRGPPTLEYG
# [11] = test system: MEK and ERK phosphorylation in KRAS mutant SW620 colorectal carcinoma cells; experiment: Western blotting of MAPK signaling; format: cell-based, human; details: 24 h
# In short: as §1
# VEGFR2 = VEGFR2 (Homo sapiens, UniProt P35968); experiment: Z'-LYTE SelectScreen kinase profiling; format: biochemical
# Sequence of VEGFR2 (P35968 20-1356): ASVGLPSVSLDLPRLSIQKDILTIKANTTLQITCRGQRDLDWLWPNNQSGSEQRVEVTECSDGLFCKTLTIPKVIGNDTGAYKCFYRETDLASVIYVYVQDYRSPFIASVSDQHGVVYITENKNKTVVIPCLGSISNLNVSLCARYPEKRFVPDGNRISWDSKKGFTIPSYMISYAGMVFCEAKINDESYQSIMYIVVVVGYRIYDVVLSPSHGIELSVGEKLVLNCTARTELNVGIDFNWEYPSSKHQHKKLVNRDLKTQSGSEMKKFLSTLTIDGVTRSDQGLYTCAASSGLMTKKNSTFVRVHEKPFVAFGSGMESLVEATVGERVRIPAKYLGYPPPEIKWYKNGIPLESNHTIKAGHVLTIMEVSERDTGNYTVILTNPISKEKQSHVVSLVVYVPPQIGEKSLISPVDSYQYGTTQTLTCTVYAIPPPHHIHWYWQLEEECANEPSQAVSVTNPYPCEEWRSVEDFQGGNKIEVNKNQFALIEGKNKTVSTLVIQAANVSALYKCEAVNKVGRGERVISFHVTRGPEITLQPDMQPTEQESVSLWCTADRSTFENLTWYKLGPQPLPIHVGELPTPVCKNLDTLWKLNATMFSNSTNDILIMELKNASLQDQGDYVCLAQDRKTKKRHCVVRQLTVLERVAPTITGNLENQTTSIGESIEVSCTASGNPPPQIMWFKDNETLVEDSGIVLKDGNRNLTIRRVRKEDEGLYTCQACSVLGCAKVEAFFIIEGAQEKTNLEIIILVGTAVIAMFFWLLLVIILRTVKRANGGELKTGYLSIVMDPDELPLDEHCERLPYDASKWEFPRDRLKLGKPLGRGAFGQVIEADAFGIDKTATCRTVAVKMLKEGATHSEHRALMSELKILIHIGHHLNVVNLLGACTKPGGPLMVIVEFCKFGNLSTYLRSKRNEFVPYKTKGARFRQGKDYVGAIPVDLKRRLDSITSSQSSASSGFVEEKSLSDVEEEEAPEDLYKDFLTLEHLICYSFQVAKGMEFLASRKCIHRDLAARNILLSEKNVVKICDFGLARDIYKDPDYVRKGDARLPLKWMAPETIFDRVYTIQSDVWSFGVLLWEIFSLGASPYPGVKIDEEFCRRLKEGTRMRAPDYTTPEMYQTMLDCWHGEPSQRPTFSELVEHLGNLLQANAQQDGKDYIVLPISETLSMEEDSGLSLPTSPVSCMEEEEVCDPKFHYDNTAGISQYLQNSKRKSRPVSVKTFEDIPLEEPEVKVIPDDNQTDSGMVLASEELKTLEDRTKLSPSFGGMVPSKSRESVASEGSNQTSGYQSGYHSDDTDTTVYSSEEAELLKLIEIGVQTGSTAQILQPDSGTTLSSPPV
# [12] = test system: cancer cell lines harboring ^V600D/EBRAF mutations; experiment: SRB growth inhibition assay, cell line panel; format: cell-based, human; details: 5 d exposure, ^V600D/EBRAF mutant lines
# In short: as §2
# [13] = test system: WM266.4 (^V600DBRAF) cells; experiment: DNA synthesis; format: cell-based, human; details: WM266.4 cells, 0.1 μM 1t for 24 h
# In short: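 Cells were grown in DMEM with 10% FBS at 37 °C in 10% CO2. They were seeded at 10^5 per well in 6-well plates and treated with 0.1 µM compound for 24 h. DNA synthesis was measured with 0.8 µCi tritiated label per well. Cells were harvested by trypsinization and an aliquot was filter-captured and scintillation-counted as for suspension cells.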
# ^V600EBRAF = ^V600EBRAF (Homo sapiens, UniProt P15056, V600E); experiment: Z'-LYTE SelectScreen kinase profiling; format: biochemical
# Sequence of ^V600EBRAF (P15056 whole entry V600E): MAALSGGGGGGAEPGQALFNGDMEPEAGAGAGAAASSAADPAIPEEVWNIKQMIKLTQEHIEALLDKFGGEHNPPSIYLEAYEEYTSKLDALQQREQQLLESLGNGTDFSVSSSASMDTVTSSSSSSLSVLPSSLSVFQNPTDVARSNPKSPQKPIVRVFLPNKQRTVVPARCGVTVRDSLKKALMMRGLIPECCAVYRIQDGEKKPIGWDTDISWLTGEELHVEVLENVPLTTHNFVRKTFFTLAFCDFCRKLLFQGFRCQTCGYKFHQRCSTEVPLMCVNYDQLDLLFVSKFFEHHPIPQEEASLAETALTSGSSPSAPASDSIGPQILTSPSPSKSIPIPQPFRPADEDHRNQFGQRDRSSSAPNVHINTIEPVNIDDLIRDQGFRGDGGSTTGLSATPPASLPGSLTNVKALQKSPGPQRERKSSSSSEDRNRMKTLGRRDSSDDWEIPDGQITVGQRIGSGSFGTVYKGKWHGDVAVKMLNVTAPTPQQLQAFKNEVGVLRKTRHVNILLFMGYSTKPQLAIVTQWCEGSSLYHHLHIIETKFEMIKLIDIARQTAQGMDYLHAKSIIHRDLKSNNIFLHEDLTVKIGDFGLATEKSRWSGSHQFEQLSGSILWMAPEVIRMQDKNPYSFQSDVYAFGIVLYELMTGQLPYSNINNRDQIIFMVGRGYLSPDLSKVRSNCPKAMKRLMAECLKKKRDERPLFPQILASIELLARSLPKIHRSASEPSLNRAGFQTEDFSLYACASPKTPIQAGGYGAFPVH
# [14] = test system: ^V600EBRAF mutant HT29 cells; experiment: SRB growth inhibition assay, cell line panel; format: cell-based, human
# In short: as §2
# ^T529N,V600EBRAF = ^T529N,V600EBRAF (Homo sapiens, UniProt P15056, T529N/V600E); experiment: DELFIA kinase assay, gatekeeper mutant; format: biochemical; details: at up to 10 μM
# Sequence of ^T529N,V600EBRAF (P15056 whole entry T529N/V600E): as the sequence (P15056 whole entry V600E) above, with T529N counted along it
# In short: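 Full-length recombinant BRAF construct carrying the gatekeeper and activating substitutions was tested in a 96-well DELFIA assay. The assay measured direct phosphorylation of bacterially produced GST-MEK at 100 µM ATP. Reactions ran in duplicate for 45 min at 20°C, within the linear range, across an 11-concentration response curve. Each value was the mean of 3 independent assays.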
# KIT = KIT (Homo sapiens, UniProt P10721); experiment: Z'-LYTE SelectScreen kinase profiling; format: biochemical
# LCK = LCK (Homo sapiens, UniProt P06239); experiment: Z'-LYTE SelectScreen kinase profiling; format: biochemical
# Sequence of LCK (P06239 whole entry): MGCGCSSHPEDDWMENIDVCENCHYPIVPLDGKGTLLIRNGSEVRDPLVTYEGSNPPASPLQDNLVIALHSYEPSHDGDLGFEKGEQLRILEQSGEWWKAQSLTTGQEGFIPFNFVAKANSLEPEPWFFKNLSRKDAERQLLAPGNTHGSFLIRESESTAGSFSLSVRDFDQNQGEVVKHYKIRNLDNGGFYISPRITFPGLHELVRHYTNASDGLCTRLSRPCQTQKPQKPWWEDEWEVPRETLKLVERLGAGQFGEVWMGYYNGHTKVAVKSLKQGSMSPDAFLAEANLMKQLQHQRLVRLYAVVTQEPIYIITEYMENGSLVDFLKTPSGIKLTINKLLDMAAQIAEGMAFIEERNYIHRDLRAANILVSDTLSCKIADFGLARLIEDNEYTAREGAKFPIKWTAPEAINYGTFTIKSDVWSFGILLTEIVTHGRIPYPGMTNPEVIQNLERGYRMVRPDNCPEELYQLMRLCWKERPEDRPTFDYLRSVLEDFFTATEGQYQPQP
# PDGFRα = PDGFRα (Homo sapiens, UniProt P16234); experiment: Z'-LYTE SelectScreen kinase profiling; format: biochemical
# BRAF = BRAF (Homo sapiens, UniProt P15056); experiment: Z'-LYTE SelectScreen kinase profiling; format: biochemical
# Sequence of BRAF (P15056 whole entry): as the sequence (P15056 whole entry V600E) above, with E600V counted along it
# p38γ = p38γ (Homo sapiens, UniProt P53778); experiment: Z'-LYTE SelectScreen kinase profiling; format: biochemical
# [15] = test system: ^V600EBRAF purified kinase; details: cited from earlier work
# ^V600EBRAF in cells = details: cited from earlier work
# [16] = continuous daily dosing 20 mg/kg in therapy experiments
# [17] = female, BALB/cAnNCrl, mouse, plasma, iv, 2 mg/kg
compound,measurement,setting,value
"CSc1cc(Oc2ccnc3[nH]c(=O)cnc23)ccc1NC(=O)Nc1cc(C(C)(C)C)nn1-c1ccc(C)cc1 [Compound 1t, 1-(3-tert-butyl-1-p-tolyl-1H-pyrazol-5-yl)-3-(2-(methylthio)-4-(3-oxo-3,4-dihydropyrido[2,3-b]pyrazin-8-yloxy)phenyl)urea]",adverse effects / body weight,"Tolerability in mice; 10 and 20 mg/kg/d p.o. for 4 d, body weight monitored a further 27 d",No adverse effects were observed
same,body weight loss,Tolerability in mice; [16],less than 10%
same,deaths,Tolerability in mice; [16],does not cause any deaths
same,concentration inhibiting MEK and ERK phosphorylation,[1],10 to 100 nM
same,IC50,FGFR1,2580 nM
same,IC50,MET,> 10000 nM
same,IC50,RET,4860 nM
same,concentration at 18 h,"Pharmacokinetics in mice; female, BALB/cAnNCrl, mouse, femoral muscle",> 3 µM
same,clearance,Pharmacokinetics in mice; [17],0.00667 mL/min
same,half-life,Pharmacokinetics in mice; [17],6.8 h
same,concentration at 18 h,"Pharmacokinetics in mice; female, BALB/cAnNCrl, mouse, plasma",> 19 µM
same,plasma concentration relative to average GI50 for BRAF mutant cancer cell lines,Pharmacokinetics in mice; mice,over 100 fold
same,sensitivity relative to the other BRAF/RAS wildtype cells,SKMEL23 cells,considerably more sensitive
same,increase in MEK phosphorylation,[2],2 fold
same,inhibition at 1 µM,[3],96%
same,IC50,CRAF,12 nM
same,inhibition of MEK phosphorylation,[4],observed
same,tumor growth inhibition,[5],50%
same,inhibition at 1 µM,[6],21%
same,tumor growth inhibition,[7],No inhibition of tumor growth
same,IC50,p38α,285 nM
same,IC50,VEGFR1,5160 nM
same,MEK and ERK phosphorylation / cyclin D1 response,[8],no such responses are observed
same,inhibition of kinases in an 80 kinase panel,panel of 80 kinases,failed to inhibit most of the kinases
same,growth inhibition,[9],relatively ineffective
same,effect on proliferation,SW620 cells,small increase in proliferation
same,IC50,SRC,23 nM
same,cellular potency relative to inhibition of recombinant ^V600EBRAF in vitro,[10],approximately 4 fold
same,IC50,PDGFRβ,2430 nM
same,IC50,COT,> 10000 nM
same,effect on MEK and ERK phosphorylation,[11],profound increase
same,IC50,VEGFR2,1000 nM
same,fold less active against VEGFR2/KDR than against ^V600EBRAF,VEGFR2; SelectScreen Panel,more than 50 fold
same,growth inhibition,[12],inhibits the growth
same,inhibition of DNA synthesis,[13],profound inhibition
same,IC50,^V600EBRAF,13 nM
same,sensitivity relative to the majority of the other BRAF mutant cell lines,[14],less sensitive
same,"inhibition of ^T529N,V600EBRAF kinase activity","^T529N,V600EBRAF",not inhibited
same,IC50,KIT,> 10000 nM
same,IC50,LCK,6 nM
same,IC50,PDGFRα,439 nM
same,IC50,BRAF,81 nM
same,fold less active against wildtype BRAF than against ^V600EBRAF,BRAF; SelectScreen Panel,more than 6 fold
same,IC50,p38γ,1020 nM
CNC(=O)c1cc(Oc2ccc(NC(=O)Nc3ccc(Cl)c(C(F)(F)F)c3)cc2)ccn1 [sorafenib],activity against the purified kinase in vitro,[15],40 nM
same,activity against ^V600EBRAF in cells,^V600EBRAF in cells,2 to 5 µM
same,fold less active in cells than against the purified kinase,^V600EBRAF in cells,approximately 100 fold
